Compounds with a hit are over-represented: about 3.7% of the library has one in this group of screens.
AHR act – AHR activators, primary screen, cell-based, luminescence, luciferase reporter, human; AHR-responsive luciferase reporter cells; activation, % at 5 µM; 320,000 tested, 2.5% active; in the data active = activation above about 47%;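 note: 0% = vehicle wells and 100% = reference agonist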
SR-BI HDL uptake – inhibitors of SR-BI mediated HDL lipid uptake, primary screen, ldlA[mSR-BI] cells, fluorescence, single point | Scavenger receptor class B member 1 (Mus musculus), Q61009 | ldlA[mSR-BI] CHO cells, DiI-HDL uptake fluorescence, 3 h | inhibition, % at 12.5 µM | 320,000 tested, 0.96% active | AID 488896, 2010;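 active = mean replicate inhibition of at least 70% and a set share of replicates each scoring 70 or more; inconclusive = meets just one of the two criteria; inactive = fails both criteria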;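 note: 0% = median of neutral control wells and 100% = median of positive control wells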
SR-BI uptake up – activators of SR-BI mediated DiI-HDL uptake, primary screen, ldlA[mSR-BI] CHO cells, DiI fluorescence. 3 h; 100 = double the neutral-control signal. activation, % at 12.5 µM. 320,000 tested, 0.096% active;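 active = mean replicate activation of at least 60% and every replicate at or above 60%; inconclusive = mean or all-replicate condition met, but not both; inactive = mean below 60% and not all replicates reaching 60%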;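 note: 0% = median plate neutral-control signal and 100% = twice that signal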
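Test system: SR-BI-overexpressing, LDLR-lacking CHO cells; Medium: Ham's F12 with 0.5% BSA, HEPES 25 mM, pH 7.4; Schedule: 3 h, 37 °C; Technique: bottom-read fluorescence, 550/595 nm.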
GASC-1 inh – inhibitors of GASC-1 histone demethylase, primary screen, biochemical, fluorescence, DELFIA europium; GST-JMJD2C(1-420) H3K9me3 demethylation; inhibition, % at 2.35 µM; 330,000 tested, 0.069% active; AID 2099, 2009;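 active = more than half of a compound's replicate wells show inhibition beyond 50%, single wells judged on their own value; inconclusive = some, but no more than half, of replicates pass 50% inhibition; inactive = no replicate passes 50% inhibition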;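 note: signal counts dimethyl H3K9 product captured on neutravidin plate; 0% = median of DMSO wells and 100% = 0.3 times that DMSO median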
Target sequence (Q9H3R0 1-420 limits assumed): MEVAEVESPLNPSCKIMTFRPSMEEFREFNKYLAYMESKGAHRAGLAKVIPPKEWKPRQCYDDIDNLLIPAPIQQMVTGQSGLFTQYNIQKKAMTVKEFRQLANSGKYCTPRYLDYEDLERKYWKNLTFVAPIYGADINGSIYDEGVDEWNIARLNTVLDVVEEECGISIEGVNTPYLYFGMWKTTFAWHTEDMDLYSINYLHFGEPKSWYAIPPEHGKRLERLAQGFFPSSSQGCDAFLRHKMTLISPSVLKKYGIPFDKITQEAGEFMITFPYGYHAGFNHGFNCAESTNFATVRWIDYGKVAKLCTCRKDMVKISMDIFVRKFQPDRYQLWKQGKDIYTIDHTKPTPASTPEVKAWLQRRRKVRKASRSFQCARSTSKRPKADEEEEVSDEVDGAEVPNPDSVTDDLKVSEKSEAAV
FXN GAA850 act – FXN promoter activators, primary screen, cell-based, luciferase luminescence, HEK293 lucGAA850. AID 540364, 2011. activation, % at 6 µM. 360,000 tested, 0.56% active. HEK293 lucGAA850 FXN promoter luciferase reporter, 24 h; percent of 10 µM SAHA response;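 active = activation above the average of all compounds screened plus 3 SD, cutoff fixed separately per campaign, cut at about 7.5% in these data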;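 note: 0% = DMSO wells and 100% = 10 µM SAHA wells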
An asterisk follows results filed as active.

O=C(N/N=C\c1cccs1)c1sccc1-n1cccc1 was read as AHR act 67*, SR-BI HDL uptake 47, SR-BI uptake up -47, GASC-1 inh -3 and FXN GAA850 act 1.
For COc1ccc(C(=O)NCCc2c[nH]c3ccc(OC)cc23)cc1 the results were AHR act 1, SR-BI HDL uptake 8, SR-BI uptake up -8, GASC-1 inh 24 and FXN GAA850 act -1.
Screening COc1ccc(NC(=S)NNc2ccc([N+](=O)[O-])cc2S(=O)(=O)Nc2ccc(C)cc2C)cc1 returned AHR act 11, SR-BI HDL uptake 77*, SR-BI uptake up -77, GASC-1 inh -4 and FXN GAA850 act 2.
Screening Cc1ccc(CNc2nc3ccccc3s2)s1 returned AHR act 68*, SR-BI HDL uptake 9, SR-BI uptake up -9, GASC-1 inh -8 and FXN GAA850 act -2.
CCOC(=O)/C=c1\s/c(=C\c2c(OCC)ccc3ccccc23)c(=O)n1CC(=O)NCC1CCCO1 (stereo not drawn) was read as AHR act 7, SR-BI HDL uptake 91*, SR-BI uptake up -91, GASC-1 inh 20 and FXN GAA850 act -3.
`O=C(/C=C/c1ccco1)Nc1ccccc1N1CCCC1` gave AHR act 73*, SR-BI HDL uptake 3, SR-BI uptake up -3, GASC-1 inh -22 and FXN GAA850 act -2.
`Cc1cc(=O)n2nc(N3CCCC(C(=O)NCc4cccc(Br)c4)C3)sc2n1` (stereo not drawn) gave AHR act 0, SR-BI HDL uptake -18, SR-BI uptake up 18, GASC-1 inh 1 and FXN GAA850 act -1.
`CCOCCCNC(=O)COc1ccc(OC)cc1` gave AHR act 4, SR-BI HDL uptake -39, SR-BI uptake up 39, GASC-1 inh -19 and FXN GAA850 act -2.
For CCOc1ccccc1CN1CCN(Cc2[nH]c3ccccc3c2C)CC1CCO (stereo not drawn) the results were AHR act 51*, SR-BI HDL uptake 10, SR-BI uptake up -10, GASC-1 inh -2 and FXN GAA850 act -4.
`COc1ccccc1N1CCN(C(=O)c2cnn3cccnc23)CC1` gave GASC-1 inh -8.
C/C(=N\NC(=O)COc1ccc(C(C)(C)C)cc1)c1ccccc1 was read as AHR act 8, SR-BI HDL uptake -5, SR-BI uptake up 5, GASC-1 inh 2 and FXN GAA850 act 3.
CCOc1ccccc1Nc1cc(C)c2cccc(C)c2n1 was read as AHR act 36, SR-BI HDL uptake 34, SR-BI uptake up -34, GASC-1 inh 17 and FXN GAA850 act 1.
Screening O=C(NCC(=O)N1CCOCC1)c1ccc(Cl)c(Cl)c1 returned AHR act 6, SR-BI HDL uptake 3, SR-BI uptake up -3, GASC-1 inh 11 and FXN GAA850 act 1.
Screening Cc1cc(Nc2nc(Cl)c(Cl)cc2Cl)n(-c2ccccc2)n1 returned AHR act 68*, SR-BI HDL uptake 41, SR-BI uptake up -41, GASC-1 inh -2 and FXN GAA850 act 1.
`Cc1ccccc1/C=N\NC(=O)c1ccccc1-n1cccc1` gave AHR act 68*, SR-BI HDL uptake 3, SR-BI uptake up -3, GASC-1 inh 17 and FXN GAA850 act 2.
`O=C(Oc1ccccc1N1C(=O)C2CC=CCC2C1=O)c1ccc(Br)cc1` (stereo not drawn) gave AHR act 27, SR-BI HDL uptake -2, SR-BI uptake up 2, GASC-1 inh 6 and FXN GAA850 act 1.
O=C(NC1CCCCC1)c1ccc(Cn2cc(Cl)cn2)cc1 was read as AHR act 8, SR-BI HDL uptake 3, SR-BI uptake up -3, GASC-1 inh -4 and FXN GAA850 act 0.
`c1csc(-c2cn3ccc4ccccc4c3n2)c1` gave AHR act 57*, SR-BI HDL uptake 17, SR-BI uptake up -17, GASC-1 inh 16 and FXN GAA850 act 5.
Cc1ccsc1CN(C)CC(=O)NCC(=O)Nc1ccc(F)cc1 was read as AHR act 11, SR-BI HDL uptake 10, SR-BI uptake up -10, GASC-1 inh 0 and FXN GAA850 act 0.
`CCCCNC(=O)COC(=O)c1ccc(F)cc1Cl` gave AHR act 3, SR-BI HDL uptake -12, SR-BI uptake up 12, GASC-1 inh 9 and FXN GAA850 act 0.
Cc1ccsc1C1NC(=O)c2c(sc3c2CCCC3)N1 (stereo not drawn) was read as AHR act 114*, SR-BI HDL uptake 4, SR-BI uptake up -4, GASC-1 inh 13 and FXN GAA850 act 3.
Screening Cc1ccc(-c2nn3c(C)nnc3s2)cc1NC(=O)c1ccc(Br)o1 returned AHR act 5, SR-BI HDL uptake 38, SR-BI uptake up -38, GASC-1 inh -6 and FXN GAA850 act -1.
Screening S=C(NCc1ccncc1)Nc1ccc(Cl)cc1Cl returned AHR act 13, SR-BI HDL uptake -1, SR-BI uptake up 1, GASC-1 inh 7 and FXN GAA850 act -1.
`COc1ccc(Nc2nc(N)nc(CSc3nccc(C)n3)n2)cc1` gave AHR act 34, SR-BI HDL uptake 8, SR-BI uptake up -8, GASC-1 inh 12 and FXN GAA850 act 8.
`COc1ccc2cc(C(=O)C3CCCN(C(=O)c4cncs4)C3)ccc2c1` (stereo not drawn) gave AHR act 59*, SR-BI HDL uptake 6, SR-BI uptake up -6, GASC-1 inh 27 and FXN GAA850 act 3.
`CN(C)S(=O)(=O)c1cccc(NC(=O)COC(=O)c2c[nH]c(=O)[nH]c2=O)c1` gave AHR act 1, SR-BI HDL uptake -17, SR-BI uptake up 17, GASC-1 inh 5 and FXN GAA850 act 0.
Screening CCN(C(=O)[C@@H]1CCCN1C(=O)c1cccs1)c1nc2cc(Cl)ccc2s1 returned AHR act 8, SR-BI HDL uptake 78*, SR-BI uptake up -78, GASC-1 inh 0 and FXN GAA850 act 6.
COc1ccc(C(=O)NC(=S)NCc2cccnc2)cc1[N+](=O)[O-] was read as AHR act 76*, SR-BI HDL uptake 15, SR-BI uptake up -15, GASC-1 inh -6 and FXN GAA850 act 2.
Screening COc1ccccc1C(=O)NNC1=C(C(=O)C(F)(F)F)CCC1 returned AHR act 16, SR-BI HDL uptake 8, SR-BI uptake up -8, GASC-1 inh -3 and FXN GAA850 act 0.
Screening CCOC(=O)C1CCN(C(=O)C(C)Oc2ccc(C(=O)c3ccccc3)cc2)CC1 (stereo not drawn) returned AHR act 2, SR-BI HDL uptake 1, SR-BI uptake up -1, GASC-1 inh 7 and FXN GAA850 act -1.

Screening results: PubChem, several laboratories
